Consider 33 compounds from ChEMBL document CHEMBL3600299, “Identification of alpha-substituted acylamines as novel, potent, and orally active mGluR5 negative allosteric modulators” (Bioorg Med Chem Lett, 2015).

Molecules are shown by their SMILES. Active and inactive are the calls of the source. A value given as a limit tells only on which side of the number the result lay.

One data set deals with T1, Metabotropic glutamate receptor 5 (Homo sapiens, UniProt P41594). Briefly: Negative allosteric modulator activity against human mGluR5 expressed in HEK293 cells assessed as inhibition of glutamate-induced inositol phosphate accumulation by IP-one HTRF assay. The format is functional, cell-based.
Conditions: not given
Put shortly:
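HEK293 cells stably expressing human mGluR5 incubated 60 min with 2.5 lmol/L glutamate, with or without compound. Glutamate-induced inositol phosphate (IP1) accumulation read by IP-One HTRF kit.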
Target sequence in this assay (P41594 whole entry): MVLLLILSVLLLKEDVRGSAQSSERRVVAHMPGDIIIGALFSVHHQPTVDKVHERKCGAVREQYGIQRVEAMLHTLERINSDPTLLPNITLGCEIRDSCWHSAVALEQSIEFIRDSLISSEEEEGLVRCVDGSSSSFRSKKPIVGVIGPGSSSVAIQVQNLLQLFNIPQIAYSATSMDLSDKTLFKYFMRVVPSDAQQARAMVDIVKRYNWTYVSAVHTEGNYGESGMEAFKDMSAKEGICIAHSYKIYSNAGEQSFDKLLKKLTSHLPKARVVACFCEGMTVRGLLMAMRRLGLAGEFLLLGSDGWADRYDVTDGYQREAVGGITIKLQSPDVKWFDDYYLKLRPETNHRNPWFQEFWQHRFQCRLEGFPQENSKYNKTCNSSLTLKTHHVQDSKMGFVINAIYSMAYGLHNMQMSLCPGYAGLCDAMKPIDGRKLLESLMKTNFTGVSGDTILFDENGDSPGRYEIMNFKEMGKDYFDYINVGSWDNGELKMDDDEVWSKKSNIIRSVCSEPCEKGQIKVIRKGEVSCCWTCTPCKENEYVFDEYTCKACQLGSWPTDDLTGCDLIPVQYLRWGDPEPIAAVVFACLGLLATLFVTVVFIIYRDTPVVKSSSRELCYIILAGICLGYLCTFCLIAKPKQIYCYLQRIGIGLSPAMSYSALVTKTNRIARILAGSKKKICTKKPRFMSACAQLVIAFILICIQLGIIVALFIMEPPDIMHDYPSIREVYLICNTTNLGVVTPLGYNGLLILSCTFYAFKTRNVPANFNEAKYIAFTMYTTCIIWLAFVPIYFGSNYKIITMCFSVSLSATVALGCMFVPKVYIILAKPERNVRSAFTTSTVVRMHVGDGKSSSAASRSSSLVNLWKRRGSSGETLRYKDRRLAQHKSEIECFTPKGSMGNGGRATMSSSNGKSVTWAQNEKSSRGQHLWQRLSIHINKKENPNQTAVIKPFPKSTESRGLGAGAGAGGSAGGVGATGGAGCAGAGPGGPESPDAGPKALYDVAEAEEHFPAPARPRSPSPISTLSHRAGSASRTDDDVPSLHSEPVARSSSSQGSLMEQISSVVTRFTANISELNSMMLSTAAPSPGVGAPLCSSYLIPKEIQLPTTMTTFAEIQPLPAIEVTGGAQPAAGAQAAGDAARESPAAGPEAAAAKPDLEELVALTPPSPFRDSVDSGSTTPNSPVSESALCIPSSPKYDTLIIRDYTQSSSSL
With `CCC[C@@H](NC(=O)c1nccs1)c1cnc(Nc2ccc(OC)nc2)c(Cl)c1`, the IC50 is 13.3 nM.
The same measure, in the same setting: with `Cc1ccc(Nc2ncc([C@H](NC(=O)c3nccs3)C(C)C)cc2Cl)cn1` the figure was 7.5 nM.
Same read-out and setting: with `Cc1ccc(Nc2ncc(C3CCCN3C(=O)c3nccs3)cc2Cl)cn1` (stereo not given) the figure was 182 nM; with `CCC[C@@H](NC(=O)c1nccs1)c1cnc(Nc2ccc(C)nc2)c(Cl)c1`, 8.2 nM.
Same read-out and setting: with `Cc1ccc(Nc2ncc([C@@H](NC(=O)c3nccs3)C3CCC3)cc2Cl)cn1` the figure was greater than 1000 nM; with `CCC[C@@H](NC(=O)c1nccs1)c1cnc(Nc2cnc(C)nc2)c(Cl)c1`, 43.9 nM.
Take `CCC[C@@H](NC(=O)c1nccs1)c1cnc(Nc2cnc(C)s2)c(Cl)c1`: the IC50 is 60 nM.
Regarding `CCC[C@@H](NC(=O)c1nc(C)cs1)c1cnc(Nc2ccc(C)nc2)c(Cl)c1`, the IC50 turned out to be 10 nM.
For the compound `CCC[C@@H](NC(=O)c1nccs1)c1cnc(Nc2ccc(F)nc2)c(Cl)c1`, the IC50 amounted to 12.8 nM.
For the compound `CCC[C@@H](NC(=O)c1cocn1)c1cnc(Nc2ccc(C)nc2)c(Cl)c1`, the IC50 came to 23.3 nM.
In the case of `CCCN(Cc1cnc(Nc2ccc(C)nc2)c(Cl)c1)C(=O)c1nccs1`, the IC50 came to 584 nM.
Take `CCC[C@@H](NC(=O)c1ccccn1)c1cnc(Nc2ccc(C)nc2)c(Cl)c1`: the half-maximal inhibitory concentration (IC50) was 27.8 nM.
On to `C/C=C/C[C@@H](NC(=O)c1nccs1)c1cnc(Nc2ccc(C)nc2)c(Cl)c1`, for which the IC50 is 8.8 nM.
Turning to `Cc1ccc(Nc2ncc([C@H](NC(=O)c3nccs3)C3CC3)cc2Cl)cn1`, the IC50 stood at 9.7 nM.
Still for that read-out and setting: with `CCCC[C@@H](NC(=O)c1nccs1)c1cnc(Nc2ccc(C)nc2)c(Cl)c1` the figure was 30.9 nM.
`CCC[C@@H](NC(=O)c1nccs1)c1cnc(Nc2cccnc2)c(Cl)c1`: the IC50 is 71.4 nM.
`Cc1ccc(Nc2ncc([C@@H](NC(=O)c3nccs3)C(C)C)cc2Cl)cn1`: the IC50 is 1050 nM.
For `CCCC(NC(=O)c1nccs1)c1cnc(Nc2ccc(C)nc2)c(Cl)c1` (stereo not given), the IC50 worked out at 28.7 nM.
Regarding `C=CC[C@@H](NC(=O)c1nccs1)c1cnc(Nc2ccc(C)nc2)c(Cl)c1`, the IC50 amounted to 2.4 nM.
Regarding `Cc1ccc(Nc2ncc([C@H](NC(=O)c3nccs3)C3CCC3)cc2Cl)cn1`, the IC50 amounted to 9.3 nM.
Regarding `Cc1ccc(Nc2ncc([C@H](NC(=O)c3nccs3)C(C)(C)C)cc2Cl)cn1`, the IC50 is 30.9 nM.
The same measure, in the same setting: with `CCC[C@H](NC(=O)c1nccs1)c1cnc(Nc2ccc(C)nc2)c(Cl)c1` the figure was 978 nM.
With `CC[C@H](NC(=O)c1nccs1)c1cnc(Nc2ccc(C)nc2)c(Cl)c1`, the IC50 was greater than 1000 nM.
With `CCC[C@@H](NC(=O)c1ncco1)c1cnc(Nc2ccc(C)nc2)c(Cl)c1`, the IC50 turned out to be 42.2 nM.
Same read-out and setting: with `CCC[C@@H](NC(=O)c1cscn1)c1cnc(Nc2ccc(C)nc2)c(Cl)c1` the figure was 31.2 nM; with `Cc1ccc(Nc2ncc([C@H](NC(=O)c3nccs3)C3CCCCC3)cc2Cl)cn1`, 37.8 nM.
Regarding `CC[C@@H](NC(=O)c1nccs1)c1cnc(Nc2ccc(C)nc2)c(Cl)c1`, the IC50 was found to be 15.4 nM.
Turning to `Cc1ccc(Nc2ncc([C@H](NC(=O)c3nccs3)C3CCCC3)cc2Cl)cn1`, the concentration for half-maximal inhibition (IC50) is 16.6 nM.
With `Cc1ccc(Nc2ncc([C@@H](Cc3ccccc3)NC(=O)c3nccs3)cc2Cl)cn1`, the IC50 worked out at 55.5 nM.
In the case of `COC[C@H](NC(=O)c1nccs1)c1cnc(Nc2ccc(C)nc2)c(Cl)c1`, the IC50 stood at 55.9 nM.

For the next data set, the target named is T1, Metabotropic glutamate receptor 5. In words: Negative allosteric modulator activity against human mGluR5 expressed in HEK293 cells assessed as inhibition of glutamate-induced inositol phosphate accumulation at 100 nM by IP-one HTRF assay. The class given is functional, cell-based.
Conditions: not given
(TR-FRET usually uses a lanthanide donor and a delayed reading to cut background.)
Target sequence in this assay (P41594 21-1212 limits assumed): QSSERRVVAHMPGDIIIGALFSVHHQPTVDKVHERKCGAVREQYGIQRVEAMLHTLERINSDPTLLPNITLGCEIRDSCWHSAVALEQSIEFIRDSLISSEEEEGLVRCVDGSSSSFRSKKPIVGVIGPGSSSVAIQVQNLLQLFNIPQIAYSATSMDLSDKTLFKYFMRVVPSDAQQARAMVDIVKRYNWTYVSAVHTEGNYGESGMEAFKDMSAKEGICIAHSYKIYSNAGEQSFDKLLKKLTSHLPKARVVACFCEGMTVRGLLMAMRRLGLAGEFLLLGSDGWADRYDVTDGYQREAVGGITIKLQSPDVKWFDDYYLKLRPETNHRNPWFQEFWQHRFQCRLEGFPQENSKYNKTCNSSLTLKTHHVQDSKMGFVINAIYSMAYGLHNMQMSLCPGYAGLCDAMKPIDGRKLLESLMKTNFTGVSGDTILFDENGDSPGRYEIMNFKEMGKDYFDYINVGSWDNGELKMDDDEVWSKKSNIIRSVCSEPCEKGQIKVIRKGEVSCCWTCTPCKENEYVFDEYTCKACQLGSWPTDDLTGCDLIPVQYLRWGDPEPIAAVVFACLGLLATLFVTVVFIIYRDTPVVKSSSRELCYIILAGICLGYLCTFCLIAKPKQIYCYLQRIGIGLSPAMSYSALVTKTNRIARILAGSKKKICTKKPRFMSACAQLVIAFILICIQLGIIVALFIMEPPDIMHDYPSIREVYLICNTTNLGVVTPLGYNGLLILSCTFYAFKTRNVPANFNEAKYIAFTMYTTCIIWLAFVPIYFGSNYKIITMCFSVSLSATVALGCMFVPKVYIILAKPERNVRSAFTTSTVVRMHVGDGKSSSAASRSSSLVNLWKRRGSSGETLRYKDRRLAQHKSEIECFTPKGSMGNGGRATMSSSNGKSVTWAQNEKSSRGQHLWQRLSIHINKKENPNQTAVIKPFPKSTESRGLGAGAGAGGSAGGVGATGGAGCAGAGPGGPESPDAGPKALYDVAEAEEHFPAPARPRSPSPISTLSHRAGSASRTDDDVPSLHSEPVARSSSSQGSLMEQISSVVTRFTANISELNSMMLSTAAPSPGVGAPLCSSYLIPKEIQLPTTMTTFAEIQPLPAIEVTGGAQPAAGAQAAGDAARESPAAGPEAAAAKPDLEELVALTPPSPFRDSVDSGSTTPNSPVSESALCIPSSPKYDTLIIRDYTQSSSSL
Regarding `CCC[C@@H](NC(=O)c1ncc(C)s1)c1cnc(Nc2ccc(C)nc2)c(Cl)c1`, the inhibition was 49%.
The same measure, in the same setting: with `CCC[C@@H](NC(=O)c1nccs1)c1cnc(Nc2ccc(C(F)(F)F)nc2)c(Cl)c1` the figure was 31%.
On to `CCC[C@@H](NC(=O)c1ccccc1)c1cnc(Nc2ccc(C)nc2)c(Cl)c1`, for which the inhibition amounted to 30%.

A further data set deals with Mus musculus. Briefly: Anxiolytic-like activity in mouse model of stress-induced hyperthermia assessed as reduction in stress-induced hyperthermia response at 1 mg/kg, po dosed 1 hr before first rectal temperature measurement.
Conditions: not given
The class given is functional, organism-based. In outline: (§1)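 Mice dosed orally with test article in 0.5% methylcellulose vehicle 1 h before first rectal temperature (T1); second rectal temperature (T2) taken 10 min after T1. Basal temperature from T1; SIH response defined as T2–T1. Mean ± SEM, n = 10 per group; one-tailed Williams' test vs vehicle, p <0.025.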
For the compound `C=CC[C@@H](NC(=O)c1nccs1)c1cnc(Nc2ccc(C)nc2)c(Cl)c1`, the result was Active.

A further data set relates to Mus musculus. In words: Effect on basal rectal temperature in mouse model of stress-induced hyperthermia at 0.1 to 1 mg/kg, po dosed 1 hr before first rectal temperature measurement. The class given is ADME, organism-based. To be noted: in vivo. Put shortly: as §1
For `C=CC[C@@H](NC(=O)c1nccs1)c1cnc(Nc2ccc(C)nc2)c(Cl)c1`, the Activity entry is “Non-toxic”.

In general, IC50 refers to the point on the concentration scale where inhibition reaches its midpoint. By inhibition is commonly meant the drop in the measured response relative to a control, in per cent.
